Results collected from several papers.
Protocols differ between the studies behind these lines.
Target: Homeodomain-interacting protein kinase 2 (HIPK2, Homo sapiens, UniProt Q9H2X6)

SMILES | effect on | mode | technique | tested at | endpoint | result
Cn1cc(-c2cccc(N3CCc4c(sc5c4CC(C)(C)C5)C3=O)c2CO)cc(Nc2ccncn2)c1=O | enzyme activity | inhibitor | – | 1 µM | inhibition | -4%
Cn1cncc1[C@@](O)(COc1ccc(C#N)cc1-c1ccc(OC(F)(F)F)cc1)c1ccc(C#N)cc1 | cell-free assay | – | competition with immobilised ligand | 1 µM | remaining binding | 100%
Cc1nn(C)cc1-c1nc2c(N3CCN(Cc4ccc(Cl)cc4)CC3)c(Cl)cnc2[nH]1 | binding | – | competition with immobilised ligand | 1 µM | remaining binding | 70%
N#CC1(c2ccccn2)CCN(Cc2cc(C(=O)O)c(=O)n3ccccc23)CC1 | cell-free assay | – | competition with immobilised ligand | 1 µM | remaining binding | 66%
Cn1cc(-c2cc(F)cc(N3CCn4c(cc5c4CCCC5)C3=O)c2CO)cc(Nc2ccc(N3CCN(C4COC4)CC3)cn2)c1=O | enzyme activity | inhibitor | – | 0.1 µM | inhibition | 9%
CC(C)(C)c1cc(C=C(C#N)C#N)cc(Br)c1O | enzyme activity | inhibitor | – | 0.5 µM | remaining activity | 110%
COc1ncccc1-c1cnn2ccc(N3CCN(C(=O)OC(C)C)CC3)nc12 | binding | – | competition with immobilised ligand | 1 µM | remaining binding | 88%
Nc1ncc(-c2nc(N3CCOCC3)nc(N3CCOCC3)n2)c(C(F)F)n1 | binding | – | competition with immobilised ligand | 10 µM | remaining binding | 59%
O=c1[nH]c2ccccc2n1C1CCN(Cc2ccc(-c3[nH]c4cc5ncnc5cc4nc3-c3ccccc3)cc2)CC1 | cell-free assay | – | – | 0.5 µM | remaining signal | 110%
